Hits are enriched below; roughly 4.9% of the tested compounds scored in any of these assays.
STAT3 inh – inhibitors of IL-6 induced STAT3 signaling; U3A cells, IL-6 STAT3-luciferase reporter, luminescence; host cell line lacks STAT1; inhibition, % at 5.5 µM; actives 0.89% (n = 190,000);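 active = inhibition above the mean inhibition across all screened compounds plus 3 SD, cut at about 44% in these data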
STAT1 inh – STAT1 signaling inhibition | NIH 3T3 STAT1-luciferase reporter, IFN-gamma, luminescence | actives 0.35% (n = 200,000) | inhibition, % at 5.5 µM;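 active = inhibition above a set limit, the mean inhibition across all tested compounds plus 3 SD, cut at about 34% in these data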
NF-kB neuron act – NF-kB expression increase, human neuronal cells. actives 1.6% (n = 190,000). fold change at 12.5 µM. NF-kB reporter expression; stronger effect = higher value; in the data active = fold change above about 3.3
STAT1 act – activators of IFN-gamma induced STAT1 signaling. NIH 3T3 STAT1-luciferase reporter, luminescence; 100% = IFN-gamma alone, no compound. activation (% of control), % at 5.5 µM. actives 2.6% (n = 200,000);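 active = activation above the screen-wide mean activation plus 3 SD, cut at about 130% in these data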
APP 5'UTR act – activates APP 5'UTR luciferase reporter | SH-SY5Y APP 5'UTR luciferase reporter, luminescence; zero percent = DMSO vehicle wells | activation, % at 2 µM | actives 1% (n = 190,000) | AID 1276;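 active = activation above a set limit, based on mean plus 3 SD of controls, cut at about 140% in these data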
STAT3 activator – increases IL-6 driven STAT3 reporter signal; U3A cells, IL-6 STAT3-luciferase reporter, luminescence; 100% = signal with IL-6 EC80 alone; activation (% of control), % at 5.6 µM; actives 0.91% (n = 190,000); AID 871;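 active = activation above the screen-wide mean of compound activation plus 3 SD, cut at about 130% in these data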
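Detection: reporter luminescence signal / Assay system: STAT1-lacking human U3A cells, STAT3 luciferase reporter / Incubation: compound pre-incubation 1 h before IL-6, then 6 h stimulation at 37 °C / Control set: IL-6-only high control / Read-out: % activation relative to IL-6 control / Probe or stimulus: Interleukin-6, 33 ng/mL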
Each line names hits and unclear results; the compound was inactive in the other large screens.

Cc1cc(C)n(-c2nnc3n2N=C(c2ccccc2)CS3)n1	none
Oc1ccc(/C=N/Nc2cccc3cccnc23)c(O)c1	NF-kB neuron act 11
CCOC(=O)/C(C#N)=C/Nc1ccccc1OC	STAT1 act 145
C/C(=N\OC(=O)NC(C)C)c1sc(-c2ccccc2)nc1C	none
COc1ccc(-c2cc(=Nc3c(C)n(C)n(-c4ccccc4)c3=O)c3ccccc3o2)cc1	STAT1 act 141.6
CC(C)(C)n1ncc2c(=O)n(CC(=O)c3ccccc3)cnc21	STAT1 act 150
COc1ccc(C2=Nn3c([n+](C)c4ccccc43)SC2)cc1	STAT1 inh 35
Cc1ccc2nc3cc([N+](=O)[O-])cc([N+](=O)[O-])c3cc2c1	NF-kB neuron act 5.3
O=C(CSc1ccsc1[N+](=O)[O-])NCc1ccccc1	STAT3 activator 135
COCCCNCC(O)C(F)(F)F (configuration not stated)	none
COC(=O)c1sccc1NC(=S)Nc1ccc(F)cc1	none
CNC(=S)N1N=C(c2ccccc2)CC1c1ccccc1Cl (configuration not stated)	none
CCC(=O)Nc1ccc(/C(C)=N/NC(=O)c2c(-c3ccccc3Cl)noc2C)cc1	none
Cc1cc(C)c(C(=O)CSc2nnc(N)s2)c(C)c1	none
Cc1nn(-c2cccc([N+](=O)[O-])c2)c(N)c1-c1ccccc1	STAT1 act 142
COCc1cc(S(=O)c2ccc(Cl)cc2)nc(C)n1 (configuration not stated)	none
c1ccc2c(Nc3ccc4c(c3)OCCO4)c3c(nc2c1)CCCC3	none
COc1ccc(-c2ccc(-c3nnn(CC(C)=O)n3)cc2)cc1	STAT1 act 133
COc1ccc(CNc2nc3nc(C)cc(C)n3n2)cc1	none
O=C1c2ccccc2C(=O)N1CCSc1ccccc1	STAT1 act 138.1
O=C(Nc1cccc(-c2nnc(-c3ccccc3)o2)c1)C1CCCCC1	STAT1 act 141.3
CC1(C)CNC(=O)c2sc(NC(=O)c3ccccc3Cl)nc2C1	none
COc1cc(/C=N/N=C(\N)c2nonc2N)ccc1O	STAT1 act 130
COc1cc(-c2nc3ccccn3c2/N=C/c2cc(OC)c(OC)c(OC)c2)ccc1O	none (no result: NF-kB neuron act)
COc1ccc(-c2cn3c4c(sc3n2)CCCC4)cc1	NF-kB neuron act 7.36
CCOC(=O)c1csc(NC(=O)c2ccccc2)n1	NF-kB neuron act 3.64, STAT1 act 136.1, APP 5'UTR act 144.2
CC(=O)c1coc2c1cc(O)c1ccccc12	none
O=C(Nc1ccccc1)c1ccc(-c2ccc(F)cc2)s1	STAT1 act 142.9
O=C(O)CC1COc2ccccc2N1C(=O)c1ccccc1Cl (configuration not stated)	none
Cc1ccc(OCC(=O)Nc2cccc(-c3nnc(-c4ccccc4)o3)c2)cc1	STAT1 act 143.1
O=C(Nc1ccc(Cl)cn1)c1ccc([N+](=O)[O-])o1	NF-kB neuron act 5.9
O=c1c(-c2ccc(F)cc2)coc2cc(O)ccc12	STAT1 act 146
Cc1ccc(C)c(S(=O)(=O)N2CCN(c3ncccn3)CC2)c1	NF-kB neuron act 4.8
COc1ccc2c(c1)C(=O)[C@@H](O)[C@H](c1ccc(OC)c(Br)c1)O2	none
Cc1ccc(-c2nnc(SCc3ccccc3F)o2)cc1	NF-kB neuron act 7.3, STAT1 act 135, APP 5'UTR act 142
CN(C)c1ccc(/C=N/N=C2/NC(=O)/C(=C/c3ccc([N+](=O)[O-])cc3)S2)cc1	STAT1 inh 35
Cc1ccc2nc(-c3ccc(SCC(=O)O)nc3)[nH]c2c1	none
CC1CCC(NC(=O)c2ccc3nc[nH]c3c2)CC1 (configuration not stated)	STAT1 act 128.6
Cc1cccc(-c2cc3nc4c(c(N5CCOCC5)n3n2)CCCC4)c1	APP 5'UTR act 183.2
Cc1ccccc1NC(=O)N1CCCC(c2nc(-c3ccc(F)cc3)no2)C1 (configuration not stated)	none
Cn1c(/N=C/c2c(O)ccc3ccccc23)nc2ccccc21	STAT3 activator 134
CCN(CC)c1ccc(C=NCCc2ccc(S(N)(=O)=O)cc2)cc1	none
CCOC(=O)c1sc(=NC(=O)c2ccc(C)cc2)n(C)c1C	NF-kB neuron act 3.67, STAT1 act 139.2, STAT3 activator 145.1
Cc1cccc(-n2cnc3cc(C(=O)N4CCc5ccccc54)ccc32)c1	none
O=C(NCc1cccc(F)c1)C1CCN(C(=O)c2sccc2-n2cccc2)CC1	none
Cc1ccc2[nH]c(=O)c(C(c3nnnn3CC3CCCO3)N3CCCc4ccccc43)cc2c1 (configuration not stated)	none
COc1ccc(N2C(=S)NC3N2C(=S)NC3(C)c2ccccc2)cc1 (configuration not stated)	NF-kB neuron act 6.7
CC(C)(C)c1csc(NC(=O)c2cccs2)n1	STAT1 act 130
Cc1cccc(-c2cc3nc4c(c(NCc5ccco5)n3n2)CCCC4)c1	STAT1 act 135.3
COc1ccccc1CNC(=O)c1ccc(N2CCOCC2)c([N+](=O)[O-])c1	none
O=C(Nc1cccc2ncccc12)c1cc2ccccc2o1	none
COc1cccc(NC(=O)c2ccn(C)n2)c1	none
O=C(Cc1cn2ccsc2n1)OCc1nc2ccccc2s1	none
CN(C)/C=C/C(=O)c1cnc(-c2ccccn2)s1	STAT1 act 129.3
COc1cnc(SCc2ccc(Cl)cc2)nc1Cl	none (no result: APP 5'UTR act)
O=C(O)Cc1ccc2sc(-c3ccccc3)nc2c1	none
O=C1N=C(N2CCCC2)CN1c1ccccc1	none
CC(=O)c1cccc(NC(=S)NC(=O)c2ccc(C)cc2)c1	NF-kB neuron act 3.5, STAT1 act 138
C/C(=N\Nc1nc(N2CCOCC2)nc(N2CCOCC2)n1)c1cccs1	none
COc1ccc([N+](=O)[O-])cc1N(CC1CO1)S(=O)(=O)c1ccc(C)cc1 (configuration not stated)	none
COc1cccc(-c2nnn(CC(C)=O)n2)c1	STAT1 act 134
NNc1nc2c(-c3ccc(Cl)cc3)nnn2c2ccccc12	STAT1 act 135, STAT3 activator 144
COc1ccc(CNC(=O)CSc2ccsc2[N+](=O)[O-])cc1	none
Cc1cccc(-[n+]2c(C)cc(C)c3c(=O)[nH]c(=O)[nH]c32)c1	none
Cc1c(Cl)c([N+](=O)[O-])nn1CC(=O)Nc1ccc2c(c1)OCO2	none
